Drawing on ChEMBL document CHEMBL2429797, “2,5,6-trisubstituted imidazo[2,1-b][1,3,4]thiadiazoles: search for antihyperlipidemic agents” (Eur J Med Chem, 2013), this text covers Activity and Ratio for 14 compounds.

Calls of active or inactive are those of the source. The calls are words filed in the database; no cut-off is given here.

Series [1] relates to Rattus norvegicus. As to the kind of experiment: Antihyperlipidemic activity in Triton-X-100-induced hyperlipidemia Wistar albino rat model assessed as reduction of total cholesterol level in serum at 250 mg/kg, po qd for 7 days. It is filed as functional. An outline of the steps: (§1)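 Male Wistar albino rats (200–250 g), fasted 18 h, then given a single i.p. injection of Triton-X-100 (100 mg/kg) in saline. Starting 72 h later, dosed orally once daily for 7 days with suspension in 5% CMC; six per group. Retro-orbital blood taken under ether; serum separated at 2500 × g, 15 min, 4 °C, and lipids assayed. Mean ± SEM, n = 6.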

For series [2], the system named is Rattus norvegicus. Nature of the series: Ratio of LDL level in serum to HDL level in serum in Triton-X-100-induced hyperlipidemia Wistar albino rat model at 250 mg/kg, po qd for 7 days. Format: functional. In outline:
(§2)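 Triton-X-100 hyperlipidemic male Wistar rats, n = 6 per group, dosed orally for 7 days in 5% CMC. Serum lipids were measured and risk ratios calculated per NCEP (2002): total cholesterol:HDL (atherogenic index) and LDL:HDL.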

Series [3] deals with Rattus norvegicus. Nature of the series: Antihyperlipidemic activity in Triton-X-100-induced hyperlipidemia Wistar albino rat model assessed as increase of HDL level in serum at 250 mg/kg, po qd for 7 days. Format: functional. In outline:
as §1

Series [4] has as its system Rattus norvegicus. Nature of the series: Antihyperlipidemic activity in Triton-X-100-induced hyperlipidemia Wistar albino rat model assessed as reduction of triglyceride level in serum at 250 mg/kg, po qd for 7 days. Format: functional. In outline:
as §1

The test system of series [5] is Rattus norvegicus. Nature of the series: Antihyperlipidemic activity in Triton-X-100-induced hyperlipidemia Wistar albino rat model assessed as reduction of VLDL level in serum at 250 mg/kg, po qd for 7 days. Format: functional. In outline: as §1
Series [6] concerns Rattus norvegicus. Nature of the series: Antihyperlipidemic activity in Triton-X-100-induced hyperlipidemia Wistar albino rat model assessed as reduction of LDL level in serum at 250 mg/kg, po qd for 7 days. Format: functional. An outline of the steps:
as §1

Series [7] has as its system Rattus norvegicus. Nature of the series: Ratio of total cholesterol level in serum to HDL level in serum in Triton-X-100-induced hyperlipidemia Wistar albino rat model at 250 mg/kg, po qd for 7 days. Format: functional. An outline of the steps: as §2
The subject of series [8] is Rattus norvegicus. As to the kind of experiment: Hepatotoxicity in Triton-X-100-induced hyperlipidemia Wistar albino rat model assessed as SGPT level in serum at 250 mg/kg, po qd for 7 days. Format: toxicity, organism-based. The arrangement: dose 250 mg/kg, route oral. Conditions: in vivo, 168 h. An outline of the steps:
(§3)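 Serum from Triton-X-100 hyperlipidemic male Wistar rats, dosed orally daily for 7 days in 5% CMC. Blood taken retro-orbitally under ether. Assays: alanine transferase and aspartate transferase reported in IU, alkaline phosphatase in KA units. Normal ranges are given alongside.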

The test system of series [9] is Rattus norvegicus. As to the kind of experiment: Hepatotoxicity in Triton-X-100-induced hyperlipidemia Wistar albino rat model assessed as SGOT level in serum at 250 mg/kg, po qd for 7 days. Format: toxicity, organism-based. The arrangement: dose 250 mg/kg, route oral. Conditions: in vivo, 168 h. In outline:
as §3

Series [10] has as its system Rattus norvegicus. Nature of the series: Protective activity against Triton-X-100-induced hepatotoxicity in Wistar albino rat assessed as mild cytoplasmic fatty infiltration and mild granular degeneration in liver at 250 mg/kg, po qd for 7 days. Format: functional, organism-based. The arrangement: dose 250 mg/kg.
Series [11] relates to Rattus norvegicus. Nature of the series: Hepatotoxicity in Triton-X-100-induced hyperlipidemia Wistar albino rat model assessed as alkaline phosphatase level in serum at 250 mg/kg, po qd for 7 days. It is filed as toxicity, organism-based. Also noted: dose 250 mg/kg, route oral. To be noted: in vivo, 168 h. An outline of the steps: as §3
Series [12] relates to Rattus norvegicus. As to the kind of experiment: Protective activity against Triton-X-100-induced hepatotoxicity in Wistar albino rat assessed as mild cytoplasmic fatty infiltration and mild to moderate granular degeneration in liver at 250 mg/kg, po qd for 7 days. Format: functional, organism-based. Also noted: dose 250 mg/kg.

With `COc1ccc(/N=C/c2c(-c3ccc(Cl)cc3)nc3sc(-c4ccc5c(c4)OCO5)nn23)cc1`, the Activity was 107.83 mg/dL in series [1]; 31.34 mg/dL in series [3]; 83.56 mg/dL in series [4]; 16.86 mg/dL in [5]; 59.85 mg/dL in series [6]. Further, the results for the Ratio in series [2] and in series [7] were 1.9 and 3.44, respectively.

Turning to `Brc1ccc(/N=C/c2c(-c3ccccc3)nc3sc(-c4ccc5c(c4)OCO5)nn23)cc1`, the Activity in [1] came out at 112.78 mg/dL; in series [3], 24.78 mg/dL; in [4], 86.89 mg/dL; in series [5], 19.86 mg/dL; in [6], 63.74 mg/dL. For the same compound, the Ratio in series [2] amounted to 2.57; in series [7], 4.55.

Take `Cc1ccc(/N=C/c2c(-c3ccc(Cl)cc3)nc3sc(-c4ccc5c(c4)OCO5)nn23)cc1`: the Activity in series [1] was 113.28 mg/dL; in series [3], 29.12 mg/dL; in [4], 85.67 mg/dL; in [5], 18.35 mg/dL; in series [6], 68.84 mg/dL. Further, the Ratio in [2] is 2.36; in [7], 3.89.

`Cc1cccc(/N=C/c2c(-c3ccc(Cl)cc3)nc3sc(-c4ccc5c(c4)OCO5)nn23)c1`: the Activity in series [1] amounted to 113.72 mg/dL; in series [3], 28.12 mg/dL; in series [4], 86.23 mg/dL; in [5], 19.93 mg/dL; in series [6] it was 62.83 mg/dL. In addition, the values for the Ratio in series [2] and in series [7] were 2.23 and 4.04, respectively.

Turning to `O=C(N/N=C/c1c(-c2ccc(Cl)cc2)nc2sc(-c3ccc4c(c3)OCO4)nn12)c1ccccc1`, the Activity in series [1] was determined as 107.87 mg/dL; in series [3], 29.93 mg/dL; in [4], 80.67 mg/dL; in series [5], 16.34 mg/dL; in series [6] it was 59.12 mg/dL. The values for the Ratio in series [2] and in series [7] were 1.97 and 3.6, respectively.

`NS(=O)(=O)c1ccc(/N=C/c2c(-c3ccc(Cl)cc3)nc3sc(-c4ccc5c(c4)OCO5)nn23)cc1`: the Activity came out at 101.56 mg/dL in [1]; 33.78 mg/dL in series [3]; 28.6 IU in [8]; 51.7 IU in series [9]; 79.54 mg/dL in [4]; 14.73 mg/dL in series [5]. Moreover, the Activity came to 52.23 mg/dL in series [6] and 29.3 KA in [11]. The Ratio in [2] was found to be 1.54; in series [7], 3. Also, the result in series [10] was Active.

For the compound `Cc1ccc(/N=C/c2c(-c3ccccc3)nc3sc(-c4ccc5c(c4)OCO5)nn23)cc1`, the Activity in [1] came to 114.36 mg/dL; in series [3], 23.34 mg/dL; in series [4], 88.43 mg/dL; in series [5] it was 22.83 mg/dL; in [6], 66.32 mg/dL. Also, the Ratio was found to be 2.84 in [2] and 4.89 in series [7].

As for `CC(C)OC(=O)C(C)(C)Oc1ccc(C(=O)c2ccc(Cl)cc2)cc1` [FENOFIBRATE], the Activity in [1] came out at 102.24 mg/dL; in [3], 35.21 mg/dL; in series [8], 26.43 IU; in series [9], 49.45 IU; in series [4] it was 71.23 mg/dL; in [5], 13.67 mg/dL. Further, the Activity in series [6] was 51.68 mg/dL; in series [11], 28.33 KA. Also, the results for the Ratio in [2] and in [7] were 1.46 and 2.9, respectively.

As to `COc1ccc(/N=C/c2c(-c3ccccc3)nc3sc(-c4ccc5c(c4)OCO5)nn23)cc1`, the Activity in series [1] is 113.98 mg/dL; in series [3], 28.83 mg/dL; in series [4] it was 84.98 mg/dL; in [5] it was 18.46 mg/dL; in [6] it was 64.73 mg/dL. In addition, the results for the Ratio in [2] and in series [7] were 2.24 and 3.95, respectively.

On to `O=C(O)c1ccc(/N=C/c2c(-c3ccc(Cl)cc3)nc3sc(-c4ccc5c(c4)OCO5)nn23)cc1`, for which the Activity was 96.12 mg/dL in series [1]; 34.78 mg/dL in [3]; 26.8 IU in [8]; 48.3 IU in series [9]; 76.89 mg/dL in series [4]; 15.85 mg/dL in series [5]. Moreover, the Activity in series [6] was 49.94 mg/dL; in series [11], 29.5 KA. The Ratio in series [2] is on record as 1.43; in series [7], 2.76. Moreover, the outcome in series [10] was Active.

On to `Fc1ccc(/N=C/c2c(-c3ccc(Cl)cc3)nc3sc(-c4ccc5c(c4)OCO5)nn23)cc1Cl`, for which the Activity was found to be 99.89 mg/dL in series [1]; 33.57 mg/dL in series [3]; 27.8 IU in [8]; 56.5 IU in [9]; 80.45 mg/dL in series [4]; 15.43 mg/dL in series [5]. In addition, the Activity stood at 54.95 mg/dL in series [6] and 27.3 KA in [11]. Moreover, the Ratio in series [2] was found to be 1.63; in series [7], 2.97. Also, in series [10], the result was Active.

In the case of `Clc1ccc(-c2nc3sc(-c4ccc5c(c4)OCO5)nn3c2/C=N/c2ccc(Br)cc2)cc1`, the Activity came to 103.54 mg/dL in series [1]; 32.85 mg/dL in [3]; 29.3 IU in series [8]; 58.8 IU in [9]; 83.43 mg/dL in series [4]; 16.85 mg/dL in [5]. For the same compound, the Activity in series [6] is 53.82 mg/dL; in series [11], 26.6 KA. For the same compound, the Ratio is given as 1.63 in [2] and 3.15 in [7]. For the same compound, in series [12], the result was Active.

As to `C(=N\c1ccccc1)/c1c(-c2ccccc2)nc2sc(-c3ccc4c(c3)OCO4)nn12`, the Activity in series [1] worked out at 118.23 mg/dL; in series [3], 25.12 mg/dL; in series [4] it was 89.12 mg/dL; in series [5], 21.54 mg/dL; in [6], 65.85 mg/dL. The Ratio stood at 2.62 in series [2] and 4.7 in [7].

For the compound `O=[N+]([O-])c1ccc(/N=C/c2c(-c3ccc(Cl)cc3)nc3sc(-c4ccc5c(c4)OCO5)nn23)cc1`, the Activity in [1] stood at 105.56 mg/dL; in [3] it was 31.54 mg/dL; in [8], 28.3 IU; in [9] it was 49.9 IU; in series [4], 82.56 mg/dL; in series [5] it was 18.13 mg/dL. Also, the Activity in series [6] was 58.24 mg/dL; in series [11], 28.8 KA. In addition, the Ratio in series [2] is reported as 1.84; in series [7], 3.34.
